# According to PubChem BioAssay AID504382 (The Scripps Research Institute Molecular Screening Center, 2011):
# The campaign covered roughly 2,500 compounds. About 460 (18%) were called active. A selection follows. Values without a mark were called inactive.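 Rule for the calls: active = mean activation above a cutoff of low control average plus 3 SD from the earlier screen (cut at about 12% in these data); inactive = the rest.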
# Experiment: IANBD-channel fluorescence artefacts in buffer – biochemical, artefact control for cardiac RTF calcium sensitizer project, confirmation (AID 504382)
# Conditions: IANBD fluorescence interference counterscreen, EC20 Ca2+, at 7.2 µM, hits give high values, scaled: EC20 calcium 0, EC100 calcium 100
# In short: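 Doses – one dose of 7.2 µM, 0.7% DMSO · Buffer or medium – MOPS/KCl/MgCl2/EGTA/NTA/DTT buffer, pH 7.2 · Probe or stimulus – Ca2+ fixed at EC20, 0.472 mM · Measured by – fluorescence intensity, excitation 480 nm, emission 540 nm · Read-out – fluorescence interference versus control range · Timing – 15 min compound exposure at 25 °C · Replication – triplicate wells per compound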
row,SMILES,fluorescence artifact activation
1,Cc1ccc(N=C2NC(=O)/C(=C/c3cn(C)c4ccccc34)S2)cc1C,0%
2,CCc1ccccc1SCc1noc(C(=O)NCC2CCCO2)c1C(=O)O (centres undefined),0.19%
3,CCN1C(=O)c2cccc3c(NC(=O)c4ccc5c(c4)OCCO5)ccc1c23,36.4% (active)
4,O=c1c2ccccc2cnn1Cc1n[nH]c(=S)n1-c1ccccc1Cl,2.78%
5,COC(=O)C1=COC(C)C2CN3CCc4c([nH]c5ccccc45)C3CC12 (centres undefined),1.05%
6,CC(C)NC(=O)/C(C#N)=C\c1ccc(N(C)C)o1,48.4% (active)
7,Nc1nc(SCC(=O)Nc2ccc(Cl)cc2)[nH]c(=O)c1-c1ccccc1,0.2%
8,CC(=O)N1CCN(S(=O)(=O)c2cccc(C(=O)NNC(=O)c3ccc(Br)cc3)c2)CC1,0.4%
9,CCOC(=O)Cc1csc(NC(=O)c2sc3nc4cc(C)ccc4cc3c2N)n1,19% (active)
10,COc1ccc(COc2cc(-c3cccc(OC)c3)nc3ccc(NC(=O)c4ccc(C)cc4)cc23)cc1,0.13%
11,CC1=CC2=NC(=O)/C(=C\c3ccc(-c4cccc(Cl)c4)o3)C(=N)N2O1,7.64%
12,CCCCCCN1C=CC(=C/C=C(\C#N)C(=O)OCC)C=C1,168% (active)
13,Cc1ccc(NC(=O)c2cc(C(=O)c3cc(Cl)ccc3O)cn(-c3ccc(C)cc3)c2=O)cc1,3.68%
14,Cc1ccc(-n2nnnc2C(=Cc2ccc(N(C)C)cc2)c2nnnn2-c2ccc(C)cc2)cc1,0.09%
15,S=C(Nc1cc(Cl)ccc1Oc1ccccc1)N1CCN(c2ccccn2)CC1,23.1% (active)
16,CC(/C=N/Nc1ccc2nncn2n1)=C\c1ccccc1,12.9% (active)
17,O=c1ccc2cc3c4c(c2o1)CCCN4CCC3,9.87%
18,O=C(COc1ccccc1Cl)N1CCN(c2ccccn2)CC1,0.24%
19,Cn1nc(-c2ccccc2)c2nc3ccccc3nc21,0.09%
20,CNC(=O)N(O)C1N(C)C(=O)N(CC(=O)OC)C1(C)C (centres undefined),12.4% (active)
21,CCOc1ccc(CCNC(=O)C2CCCN(S(=O)(=O)N3CCOCC3)C2)cc1OCC (centres undefined),-0.05%
22,CN(CC(=O)Nc1ccccc1Cl)C(=O)c1cc(=O)[nH]c2ccccc12,17.4% (active)
23,COc1ccc(N2CCN(C(=O)Cn3nnc(-c4ccccc4N)n3)CC2)cc1,20.6% (active)
24,COc1ccc2[nH]c3c(c2c1)CCNC3c1ccc([N+](=O)[O-])o1 (centres undefined),-0.02%

row,SMILES,fluorescence artifact activation
1,COc1ccccc1N=C1NC(=O)/C(=C/c2ccc(N(C)C)cc2)S1,0.13%
2,CC1CCC(C(C)C)C(OC(=O)Cn2c(-c3ccccc3)[n+](C)c3ccccc32)C1 (centres undefined),0%
3,Cc1ccccc1-c1noc(-c2cccs2)n1,5.07%
4,COc1cc2c(cc1[N+](=O)[O-])-c1ccccc1C2,70.4% (active)
5,Cc1cccc(-n2c(C)cc(C=C3C(=O)c4ccccc4C3=O)c2C)c1,-0.01%
6,CCOc1cc(C2C3=C(CCCC3=O)N(C)C3=C2C(=O)CCC3)cc(Cl)c1O,-0.02%
7,CN1CCCc2cc3c(C(F)(F)F)cc(=O)oc3nc21,1.21%
8,CCc1cc[n+](-c2nc3ccccc3nc2[N-]S(=O)(=O)c2ccc(Br)s2)cc1,-0.02%
9,CN1C2CCC1/C(=C/c1cccn1C)C(=O)/C2=C\c1cccn1C,0.09%
10,O=C(NCc1csc2ccccc12)Nc1cc(Cl)cc(Cl)c1,0.06%
11,CN(CC(=O)N1CCN(c2ncccn2)CC1)S(=O)(=O)c1ccc(Cl)cc1,0%
12,CCN1CCN(Cc2c(O)ccc3c2O/C(=C\c2ccc(C)cc2)C3=O)CC1,0.17%
13,Cc1ccc(C)c(OCCN2C(=O)NC3(CCc4ccccc4C3)C2=O)c1 (centres undefined),0.24%
14,Nc1ccc2c3c(cccc13)C(=O)N(c1ccccc1)C2=O,0.18%
15,Cc1c(C)[n+](=O)c(-c2ccc(Br)cc2)c(C)n1[O-],412% (active)
16,C[C@H]1CN([C@@H](C)CO)C(=O)Cc2cc(NC(=O)CCC(F)(F)F)ccc2O[C@H]1CN(C)S(C)(=O)=O,0.55%
17,Cn1nc([N+](=O)[O-])c(C(C#N)c2ccccn2)c(Cl)c1=O (centres undefined),-0.03%
18,C=CCN1C(=O)c2ccccc2NC1c1cc(Br)cs1 (centres undefined),7.88%
19,COc1ccc(C2(CNC(C)=O)CCCC2)cc1OC,0.1%
20,Cc1ccc(C)c(NC(=O)COC(=O)Cc2ccsc2)c1,0.03%
21,COc1ccc(NC(=O)c2cc(C)on2)cc1OC,0.84%
22,COc1ccccc1N=Cc1c(C)c(C#N)c2[nH]c3ccccc3n2c1=O,-0.03%
23,COC(=O)Cn1cc(/C=C/c2cc[n+](C)cc2)c2ccccc21,1.9%
24,CCN(CC)c1ccc(/C=C(/C#N)c2nc3ccccc3[nH]2)c(OC(C)C)c1,41.8% (active)

row,SMILES,fluorescence artifact activation
1,CCN(CC)c1ccc(/C=C/c2cccc[n+]2C)c(OC)c1,22.6% (active)
2,N#C/C(=C\c1ccc(-c2ccccc2C(=O)O)o1)c1nc2ccccc2[nH]1,1.15%
3,COCCn1c(=NC(=O)/C=C/c2ccccc2)sc2cc(NC(C)=O)ccc21,3.82%
4,CCN(CC)c1ccc2cc(-c3nc(-c4cc5ccccc5oc4=O)cs3)c(=O)oc2c1,-0.03%
5,Nc1nc(NCc2ccco2)nc(N2CCCCCC2)c1[N+](=O)[O-],1.86%
6,CCOc1ccc(CN2CCN(C/C=C/c3ccc(OC)cc3)CC2CCO)cc1 (centres undefined),0.09%
7,Cc1ccc2[nH]c(C)c(/C=C/c3cc[n+](C)cc3)c2c1,54.8% (active)
8,CN1CCN(CCOc2ccc(Cc3ccccc3)cc2)CC1,0.23%
9,COc1cccc2cc(-c3nc(-c4cccs4)cs3)c(=O)oc12,-0.05%
10,O=C(Nc1ccccc1)c1ccc(NCCc2ccccc2)c([N+](=O)[O-])c1,0.33%
11,CCCCOc1[nH]c2nc(-c3ccco3)n(Cc3ccco3)c(=N)c2c1C#N,0.23%
12,Oc1[nH]c2ccccc2c1N=Nc1ccccc1Cl,0.13%
13,O=C(NCc1nnc(SCC(=O)N2CCCCCC2)o1)c1ccco1,8.13%
14,CSc1cccc(NC(=O)c2ccc(Cl)nc2)c1,-0.04%
15,C=C[C@@](C)(O)CC[C@@H]1[C@@]2(C)CCCC(C)(C)[C@@H]2CC[C@@]1(C)O,0.16%
16,CCOC(=O)C1=C(C)N=c2s/c(=C/c3ccc(OCC(=O)O)cc3)c(=O)n2C1c1ccc(SC)cc1 (centres undefined),0.15%
17,CCOC(=O)c1cc2c(=O)n3ccccc3nc2n(CCOC)c1=NC(=O)c1c(-c2c(F)cccc2Cl)noc1C,0.12%
18,CC(C(=O)c1ccc(Br)cc1)[n+]1cccc2ccccc21 (centres undefined),11.8% (active)
19,CCN(c1ccccc1)S(=O)(=O)c1ccc(OC)c(NC(=O)Cn2cnc3c2c(=O)n(C)c(=O)n3C)c1,0.38%
20,Cn1nnnc1SCCOc1ccc(C#N)cc1,-0.03%
21,N#CC1(C#N)C(c2ccccc2)OC23CCCCC2C1(C#N)C(=N)O3 (centres undefined),0.04%
22,O=C(N/N=C\c1c(O)ccc2ccccc12)c1cncc(Br)c1,0.16%
23,COc1cccc2c1C(=O)c1c(O)c3c(c(O)c1C2=O)C[C@@](O)(C(=O)CO)C[C@@H]3O[C@H]1C[C@H](N)[C@H](O)[C@H](C)O1,-0.07%
24,O=C(CSc1nncc2ccccc12)Nc1ccc(F)cc1,51.6% (active)

row,SMILES,fluorescence artifact activation
1,Cn1c(CCNC(=O)c2ccco2)nc2ccccc21,350% (active)
2,Cc1ccc(S(=O)(=O)Nc2ccccc2N(C)S(=O)(=O)c2ccc(C)cc2)cc1,2.27%
3,CCCCn1c(=O)[nH]c2nc3cc(N)ccc3nc2c1=O,0.06%
4,CC1CCCCC1NS(=O)(=O)CCNC(=O)c1ccccc1 (centres undefined),-0.01%
5,CN(C)NC(=S)Nc1ccc(S(=O)(=O)N2CCCCC2)cc1,2.09%
6,Clc1ccccc1/C=N/NC1=Nc2cccc3cccc1c23,0.08%
7,CC(C)CN(C(=O)CCCc1nc2ccccc2c(=O)[nH]1)c1c(N)n(Cc2ccccc2)c(=O)[nH]c1=O,0.01%
8,CC(C)Cn1c(N)c(C(=O)COC(=O)c2cc(F)cc(F)c2)c(=O)n(C)c1=O,40.2% (active)
9,Cc1ncn(C23CC4CC(CC(C4)C2)C3)n1,0%
10,Cc1cc(C)c(NC(=S)N(C)C)c(C)c1,31.3% (active)
11,CCOC(=O)CN1C(=O)N[C@@H](c2cccc(C(F)(F)F)c2)C(C(=O)OC)=C1C,0.03%
12,Cc1cc(S(=O)(=O)Cc2noc(-c3c(C)noc3C)n2)c(C)cc1Cl,-0.02%
13,C=CCn1cccc(C(=O)Nc2ccc(OC)c(Cl)c2)c1=O,0.54%
14,O=C(Oc1ccc2ccc(=O)oc2c1)c1cccs1,0.02%
15,COc1ccc(C2=NS(=O)(=O)N(C)C(C(=O)NC3CCCC3)=C2)cc1,-0.02%
16,Oc1[nH]c2ccccc2c1N=Nc1ccccc1F,-0.02%
17,CCN1CC=C2C(C1)C(c1ccc(Cl)s1)C(C#N)=C(N)C2(C#N)C#N (centres undefined),2.16%
18,Cc1nn(Cc2c(F)c(F)c(F)c(F)c2F)c(C)c1NC(=O)c1nn(C)c(C)c1Br,0.14%
19,Cc1cc(C(=O)O)ccc1-c1ccc(/C=C2\SC(=O)N(CC(=O)Nc3ccc4c(c3)OCO4)C2=O)o1,0.42%
20,CCOc1ccc2cc(/C=C/C(=O)c3ccco3)c(Cl)nc2c1,0.34%
21,CCC(C)(C)n1nnnc1C(c1ccc(C)cc1)N1CCN(C(=O)c2ccco2)CC1 (centres undefined),0.17%
22,COc1ccc(CCNC(=O)COC(=O)c2cc(=O)[nH]c3ccccc23)cc1,15.4% (active)
